Screens from PubChem.
In the library only some 1.1% were active in any assay of this set; here they are far more common.
PMI act satM6P – increases human PMI activity with near-saturating mannose 6-phosphate. P34949. coupled PMI enzyme assay, resazurin fluorescence, 20 min; hits give high values; 1 = untreated enzyme, 0 = substrate-free blank. activation factor at 20 µM. 0.34% of 190,000 active;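 active = activation factor of 2 or more at 20 µM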
Target sequence (P34949 whole entry, looked up): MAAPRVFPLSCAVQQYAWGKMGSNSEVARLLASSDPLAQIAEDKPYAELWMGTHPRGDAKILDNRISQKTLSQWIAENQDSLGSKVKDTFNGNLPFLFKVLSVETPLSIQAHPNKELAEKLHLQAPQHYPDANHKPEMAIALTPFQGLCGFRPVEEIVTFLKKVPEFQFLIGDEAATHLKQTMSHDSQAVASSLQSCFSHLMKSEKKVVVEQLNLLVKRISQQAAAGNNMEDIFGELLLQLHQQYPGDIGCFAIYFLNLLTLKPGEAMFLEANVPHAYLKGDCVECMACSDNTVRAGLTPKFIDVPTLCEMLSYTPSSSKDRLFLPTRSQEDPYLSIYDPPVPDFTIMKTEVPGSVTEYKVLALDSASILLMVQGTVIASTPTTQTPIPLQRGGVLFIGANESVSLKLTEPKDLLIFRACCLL
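Test system: human phosphomannose isomerase with PGI, G6PDH, diaphorase coupling enzymes / Doses: 20 µM compound, 1% DMSO / Times: enzyme reaction with compound 20 min at room temperature / Measured by: Diaphorase-driven resazurin-to-resorufin fluorescence, excitation 544, emission 590 nm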
Diaphorase inh – counter-screen for diaphorase-based assays: diaphorase inhibitors and chemical oxidizers. diaphorase resazurin-to-resorufin fluorescence, NADH, 16 min; bacterial (C. kluyveri) enzyme, not human. inhibition, % at 20 µM. 0.69% of 190,000 active. AID 1217;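 active = primary screen inhibition at 20 µM above a set limit, cut at about 50% in these data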;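 also: plate controls were DMSO with full reaction for no effect and wells lacking NADH for full effect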
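material = Clostridium kluyveri diaphorase enzyme | amount = 0.14 U/mL diaphorase, enzyme working solution | schedule = incubation 16 min, room temperature | detection = fluorescence of resorufin formed from resazurin, Ex 544/Em 590 nm | benchmarks = positive control minus NADH, DMSO neutral control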
G6PDH CS – counter-screen for G6PDH assay hits: L. mesenteroides G6PDH inhibition; Purified L. mesenteroides G6PDH, diaphorase/resazurin coupled fluorescence, 45 min; inhibition, % at 5 µM; 0.12% of 200,000 active; AID 1020; in the data active = inhibition above about 50%
Diaph act CS – diaphorase activation or chemical reduction counter-screen; AID 1229; activation factor at 20 µM; Diaphorase/resazurin coupled assay, resorufin fluorescence, 16 min; hits give high values; 1 = vehicle wells, 0 = NADH-free wells; 0.005% of 190,000 active;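 active = diaphorase activity raised at least twofold by the compound at 20 µM; inactive = activation factor below 2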
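Test system: Clostridium kluyveri diaphorase, purified enzyme; input: enzyme 0.07 U/mL final; buffer or medium: 50 mM HEPES pH 7.4 with 4.542 mM MgCl2, 0.005% Tween 20; also added: 0.114 mM NADH and 0.1 mM resazurin, final amounts; schedule: 16 min enzyme reaction, ambient temperature; technique: fluorescence of resorufin, 544 nm excitation, 590 nm emission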
PMI activator – increases human mannose-6-phosphate isomerase activity. activation factor at 20 µM. P34949. 0.005% of 190,000 active. purified human PMI, coupled resazurin fluorescence, 20 min; hits give high values; 1 = vehicle control, 0 substrate-free wells;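 active = activation factor of 2 or more at 20 µM, relative to plate controls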
* = called active by the depositor.

What do the screens show for `CC(C)(C)C(=O)CSc1nc(N)cc(=O)[nH]1`?
PMI act satM6P: 1; Diaphorase inh: 4; G6PDH CS: 1; Diaph act CS: 1; PMI activator: 1

Results for O=C(O)c1ccc(/C=N/Nc2cccc(C(F)(F)F)c2)cc1 ?
PMI act satM6P: 1.3; Diaphorase inh: 13; G6PDH CS: 3; Diaph act CS: 0.9; PMI activator: 1.4

How did CSc1ccc(/C=N/Nc2nc(C)cc(C)n2)cc1 do in these assays?
PMI act satM6P: 1; Diaphorase inh: 2; G6PDH CS: -4; Diaph act CS: 1; PMI activator: 1

Results for COc1ccc(C(=O)N/N=C/c2cc3ccccc3[nH]c2=S)cc1 ?
PMI act satM6P: 2*; Diaphorase inh: 55*; G6PDH CS: 2; Diaph act CS: 0.5; PMI activator: 1.7

How did Cn1c(=S)ccc2ccccc21 do in these assays?
PMI act satM6P: 2.3*; Diaphorase inh: 9; G6PDH CS: 7; Diaph act CS: 0.9; PMI activator: 1.8

How did Cc1c2cc(O)c(=O)cc-2oc2cc(O)c(O)cc12 do in these assays?
PMI act satM6P: 0.7; Diaphorase inh: 80*; G6PDH CS: 18; Diaph act CS: 0.2; PMI activator: 0.5

Results for CSc1nc(SCCO)c2sc3nc(-c4ccco4)c4c(c3c2n1)CC(C)(C)OC4 ?
PMI act satM6P: 1.4; Diaphorase inh: 18; G6PDH CS: 13; Diaph act CS: 0.8; PMI activator: 1.2

What do the screens show for `O=C(NCc1ccccc1)c1ccc2nc(-c3ccco3)c(-c3ccco3)nc2c1`?
PMI act satM6P: 1.3; Diaphorase inh: 46; G6PDH CS: 22; Diaph act CS: 0.5; PMI activator: 1.2

Results for N#C/C(=C\c1ccc(N2CCOCC2)o1)c1nc2ccccc2[nH]1 ?
PMI act satM6P: 0.5; Diaphorase inh: 24; G6PDH CS: 20; Diaph act CS: 0.8; PMI activator: 0.8

How did O=C1CCNc2cc3ccccc3cc21 do in these assays?
PMI act satM6P: 0.6; Diaphorase inh: 66*; G6PDH CS: 58*; Diaph act CS: 0.3; PMI activator: 0.4

How did CCOC(=O)C(=NC1CCS(=O)(=O)C1)NNc1ccc(Br)cc1 (stereo unspecified) do in these assays?
PMI act satM6P: 2.4*; Diaphorase inh: 13; G6PDH CS: -1; Diaph act CS: 0.9; PMI activator: 1.6

What do the screens show for `COc1cc(OC)c(-c2c3cc(O)c(=O)cc-3oc3cc(O)c(O)cc23)cc1OC`?
PMI act satM6P: 0.3; Diaphorase inh: 81*; G6PDH CS: 14; Diaph act CS: 0.2; PMI activator: 0.3

How did COc1cccc2c1NC(C(=O)O)C1CC=CC21 (stereo unspecified) do in these assays?
PMI act satM6P: 1.4; Diaphorase inh: 93*; G6PDH CS: 12; Diaph act CS: 0.1; PMI activator: 1.2

What do the screens show for `CC(C)c1ccc(-c2nc(N3CCCCC3)[nH]c(=O)c2C#N)cc1`?
PMI act satM6P: 0.8; Diaphorase inh: 13; G6PDH CS: 9; Diaph act CS: 0.9; PMI activator: 1

What do the screens show for `C/C(=N\Nc1ccc([N+](=O)[O-])cc1)c1ccc(N)cc1`?
PMI act satM6P: 2.3*; Diaphorase inh: 8; G6PDH CS: 4; Diaph act CS: 0.9; PMI activator: 1.7

What do the screens show for `O=C(/C=C/c1ccc(O)cc1)c1ccc(NC2=C(N3CCCCC3)C(=O)c3ccccc3C2=O)cc1`?
PMI act satM6P: 1; Diaphorase inh: 36; G6PDH CS: 52*; Diaph act CS: 0.6; PMI activator: 1.1

What do the screens show for `N#CC1=C(N)Oc2n[nH]c(-c3cccs3)c2C1c1ccncc1` (stereo unspecified)?
PMI act satM6P: 0.8; Diaphorase inh: 13; G6PDH CS: 9; Diaph act CS: 0.9; PMI activator: 0.9

How did CCCn1c(N)c(C(=S)NC(=O)C2CC2)c(=O)n(C)c1=O do in these assays?
PMI act satM6P: 1; Diaphorase inh: 52*; G6PDH CS: -10; Diaph act CS: 0.5; PMI activator: 0.9

Results for C[C@@H]1NC(=O)c2cc([N+](=O)[O-])cc(I)c2NCCCC[C@@H](C(N)=O)NC(=O)[C@H](CC(N)=O)NC1=O ?
PMI act satM6P: 1.1; Diaphorase inh: 6; G6PDH CS: 19; Diaph act CS: 0.9; PMI activator: 1.2

What do the screens show for `Nc1[nH]n2c(=O)cc(-c3ccccc3)nc2c1N=Nc1ccc(S(N)(=O)=O)cc1`?
PMI act satM6P: 1; Diaphorase inh: 90*; G6PDH CS: 12; Diaph act CS: 0.1; PMI activator: 0.9

Results for COCCCNC(=O)c1ccc(N2CCCC2)c(NS(=O)(=O)c2ccc(C)cc2)c1 ?
PMI act satM6P: 2.2*; Diaphorase inh: 3; G6PDH CS: 5; Diaph act CS: 1; PMI activator: 1.3

How did CN(C)C(=O)c1cn(-c2ccccc2)nc1-c1cc2ccccc2oc1=O do in these assays?
PMI act satM6P: 1; Diaphorase inh: -8; G6PDH CS: -1; Diaph act CS: 1.1; PMI activator: 1

What do the screens show for `Clc1cccc(N/N=C/c2ccc(N3CCOCC3)cc2)c1`?
PMI act satM6P: 2.3*; Diaphorase inh: 7; G6PDH CS: 13; Diaph act CS: 0.9; PMI activator: 1.4

Results for COc1ccc(C(=O)N/N=C/c2cccc3cccnc23)cc1 ?
PMI act satM6P: 1.2; Diaphorase inh: 2; G6PDH CS: 11; Diaph act CS: 1; PMI activator: 1.2

How did CN1CCc2cc3c(c4c2[C@H]1[C@H](O)c1ccccc1-4)OCO3 do in these assays?
PMI act satM6P: 0.8; Diaphorase inh: 50; G6PDH CS: 58*; Diaph act CS: 0.5; PMI activator: 0.8

Results for COc1cc(CN2CCNC(=O)C2CC(=O)N2CCc3ccccc3C2)cc(OC)c1 (stereo unspecified) ?
PMI act satM6P: 0.6; Diaphorase inh: 22; G6PDH CS: -3; Diaph act CS: 0.8; PMI activator: 1

What do the screens show for `Cc1nc(/C=C/c2ccccc2)[nH]c(=O)c1-c1ccccc1`?
PMI act satM6P: 1; Diaphorase inh: 9; G6PDH CS: -9; Diaph act CS: 0.9; PMI activator: 1.1

Results for CC(=O)c1ccc(NC(=O)c2ccc3nc(-c4ccco4)c(-c4ccco4)nc3c2)cc1 ?
PMI act satM6P: 1.5; Diaphorase inh: 55*; G6PDH CS: 22; Diaph act CS: 0.5; PMI activator: 1.2

Results for C[C@H]1CC[C@@]2(O[C@H](CCO)C[C@@H](O)[C@@H]2O)O1 ?
PMI act satM6P: 0.9; Diaphorase inh: 22; G6PDH CS: 13; Diaph act CS: 0.8; PMI activator: 0.9

Results for Cc1ccc(NC(=O)CSc2nc(O)c(Cc3ccccc3)c(=O)n2-c2ccccc2)cc1 ?
PMI act satM6P: 1; Diaphorase inh: 20; G6PDH CS: -3; Diaph act CS: 0.8; PMI activator: 1
